Experimental data as given in ChEMBL document CHEMBL4622840, “Microbial transformation of glycyrrhetinic acid derivatives by Bacillus subtilis ATCC 6633 and Bacillus megaterium CGMCC 1.1741” (Bioorg Med Chem, 2020).

Experiments:
RAW264.7 = experiment: Antiinflammatory activity in mouse RAW264.7 cells assessed as inhibition of NO production preincubated for 1 hr followed by LPS stimulation measured after 24 hrs by Griess reagent based assay; assay type: functional, cell-based
Procedure, shortened: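 RAW 264.7 macrophages kept at 37 °C under 5% CO2. Cells were exposed to compound for 1 h, then stimulated with LPS at 1.0 μg/mL. After 24 h, nitrite/NO in the medium was read with Griess reagent.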

[1] = Cytotoxicity against mouse RAW264.7 cells assessed as cell viability; assay type: cell-based; parameters: concentration or dose not given beside the values; conditions: read-out: Activity
[2] = Mus musculus, RAW264.7, read-out: IC50

| IC50 (RAW264.7; [2]) | IC50 (RAW264.7; raw264.7) | Compound | viability [1] |
| --- | --- | --- | --- |
| 68.9 µM |  | CC1(C)[C@@H](O)CC[C@]2(C)C3=CC=C4[C@@H]5C[C@@](C)(CO)CC[C@]5(C)C[C@H](O)[C@@]4(CO)[C@]3(C)[C@@H](O)C[C@@H]12 | 130% |
| 47.2 µM |  | CC1(C)[C@@H](O)CC[C@]2(C)[C@H]3C(=O)C=C4[C@@H]5C[C@@](C)(C=O)CC[C@]5(C)CC[C@@]4(C)[C@]3(C)CC[C@@H]12 | 89.6% |
|  | Not Active | CC1(C)[C@@H](O[C@@H]2O[C@H](CO)[C@@H](O)[C@H](O)[C@H]2O)CC[C@]2(C)[C@H]3C(=O)C=C4[C@@H]5C[C@@](C)(CO)CC[C@]5(C)CC[C@@]4(C)[C@]3(C)CC[C@@H]12 | 1.22% |
|  | Not Active | CC1(C)[C@@H](O)CC[C@]2(C)C3[C@H](O)C=C4[C@@H]5C[C@@](C)(CO)CC[C@]5(C)CC[C@@]4(C=O)[C@]3(C)[C@@H](O)C[C@@H]12 (stereo not given in full) | 130% |
| 0.07 µM |  | CC1(C)[C@@H](O)CC[C@]2(C)[C@H]3CC=C4[C@@H]5C[C@@](C)(CO)CC[C@]5(C)C[C@H](O)[C@@]4(CO)[C@]3(C)[C@@H](O)C[C@@H]12 | 107% |
|  | Not Active | CC1(C)CC[C@]2(C(=O)O)CC[C@]3(C)C(=CC(=O)[C@@H]4[C@@]5(C)CC[C@H](O)C(C)(C)[C@@H]5CC[C@]43C)[C@@H]2C1 | 111% |
|  | Not Active | CC1(C)[C@@H](O)CC[C@]2(C)[C@H]3[C@H](O)C=C4[C@@H]5C[C@@](C)(CO)CC[C@]5(C)C[C@H](O)[C@@]4(C)[C@]3(C)[C@@H](O)C[C@@H]12 | 112% |
|  | Not Active | CC1(C)[C@@H](O)CC[C@]2(C)[C@H]3CC=C4[C@@H]5C[C@@](C)(C(=O)O)CC[C@]5(C)CC[C@@]4(CO)[C@]3(C)[C@@H](O)C[C@@H]12 | 114% |
|  | Not Active | CC1(C)[C@@H](O[C@@H]2O[C@H](CO)[C@@H](O)[C@H](O)[C@H]2O)CC[C@]2(C)[C@H]3C(=O)C=C4[C@@H]5C[C@@](C)(C(=O)O[C@@H]6O[C@H](CO)[C@@H](O)[C@H](O)[C@H]6O)CC[C@]5(C)CC[C@@]4(C)[C@]3(C)CC[C@@H]12 | 121% |
|  | Not Active | CC1(C)[C@@H](O)CC[C@]2(C)[C@H]3C(=O)C=C4[C@@H]5C[C@@](C)(C(=O)O)CC[C@]5(C)CC[C@@]4(C)[C@]3(C)CC[C@@H]12 [ENOXOLONE] | 4.04% |
| 0.64 µM |  | CC1(C)[C@@H](O)CC[C@]2(C)[C@H]3CC=C4[C@@H]5[C@H](O)[C@@](C)(CO)CC[C@]5(C)C[C@H](O)[C@@]4(C)[C@]3(C)[C@@H](O)C[C@@H]12 | 125% |
| 38.3 µM |  | CC1(C)C(=O)CC[C@]2(C)[C@H]3CC=C4[C@@H]5C[C@@](C)(CO)CC[C@]5(C)CC[C@@]4(C)[C@]3(C)CC[C@@H]12 | 110% |
|  | Not Active | CC1(C)[C@@H](O)CC[C@]2(C)[C@H]3C(=O)C=C4[C@@H]5C[C@@](C)(C(=O)O[C@@H]6O[C@H](CO)[C@@H](O)[C@H](O)[C@H]6O)CC[C@]5(C)CC[C@@]4(C)[C@]3(C)CC[C@@H]12 | 94.8% |
|  | Not Active | CC1(C)[C@@H](O)CC[C@]2(C)[C@H]3CC=C4[C@@H]5C[C@@](C)(CO)CC[C@]5(C)C[C@H](O)[C@@]4(C)[C@]3(C)[C@@H](O)C[C@@H]12 | 120% |
| 11.1 µM |  | CC1(C)CC[C@]2(C(=O)O[C@@H]3O[C@H](CO)[C@@H](O)[C@H](O)[C@H]3O)CC[C@]3(C)C(=CC(=O)[C@@H]4[C@@]5(C)CC[C@H](O)C(C)(C)[C@@H]5CC[C@]43C)[C@@H]2C1 | 82.7% |
|  | Not Active | CC1(C)[C@@H](O[C@@H]2O[C@H](CO)[C@@H](O)[C@H](O)[C@H]2O)CC[C@]2(C)[C@H]3C(=O)C=C4[C@@H]5C[C@@](C)(C=O)CC[C@]5(C)CC[C@@]4(C)[C@]3(C)CC[C@@H]12 | 7.33% |

| Compound | IC50 (RAW264.7; [2]) | IC50 (RAW264.7; raw264.7) | viability [1] |
| --- | --- | --- | --- |
| CC1(C)[C@@H](O)CC[C@]2(C)[C@H]3CC=C4[C@@H]5C[C@@](C)(CO)CC[C@]5(C)CC[C@@]4(C)[C@]3(C)CC[C@@H]12 | 48.2 µM |  | 102% |
| O=c1c(O)c(-c2ccc(O)c(O)c2)oc2cc(O)cc(O)c12 [QUERCETIN] | 4.53 µM |  | 106% |
| CC1(C)[C@@H](O)CC[C@]2(C)[C@H]3CC=C4[C@@H]5C[C@@](C)(C(=O)O)CC[C@]5(C)CC[C@@]4(C)[C@]3(C)CC[C@@H]12 | 25.6 µM |  | 83.4% |
| CC1(C)[C@@H](O)CC[C@]2(C)[C@H]3C(=O)C=C4[C@@H]5C[C@@](C)(CO)CC[C@]5(C)CC[C@@]4(C)[C@]3(C)CC[C@@H]12 | 50.3 µM |  | 56.6% |
